One experiment relates to HL-60. Put plainly: In vitro cell growth inhibitory activity against HL60 cell line. The experiment is classed as functional, cell-based. Conditions: Homo sapiens.
Another experiment relates to L1210. Put plainly: In vitro cell growth inhibitory activity against L1210 cell line. The experiment is classed as functional, cell-based. The following applies: Mus musculus.
The next experiment concerns CCRF S-180. As to the kind of experiment: In vitro cell growth inhibitory activity against S180 cell line. The experiment is classed as functional, cell-based. Conditions: Mus musculus.
For experiment [1], the system named is Mus musculus. Put plainly: Compound was compared with MTX for in vivo activity against mammary adenocarcinoma E0771 infected mice at a dose of 24 mg/kg; T/C Treated to Control. The experiment is classed as functional. Put shortly:
(§1)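 E0771 mammary adenocarcinoma carried in mice, five mice per test group, with an untreated control group. Dosage is given in mg/kg. Average body weight change (g) and average tumor volume (mm3) were recorded at day 10. T/C is expressed relative to the control group.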

Experiment [2] relates to Mus musculus. As to the kind of experiment: Compound was compared with MTX for in vivo activity against mammary adenocarcinoma E0771 infected mice at a dose of 48 mg/kg; T/C Treated to Control. Format: functional. Summed up:
as §1

A word on the IC50: it is the point on the concentration scale where inhibition reaches its midpoint. In the case of `Cc1c(CCc2ccc(C(=O)NC(CCC(=O)O)C(=O)O)c3ccccc23)cnc2nc(N)nc(N)c12` (stereo unspecified), the IC50 in the experiment on HL-60 turned out to be 9.4 nM; with L1210, 8.8 nM; with CCRF S-180, 29 nM.
A word on the T/C: it is the ratio of treated to control. As to `Nc1nc(N)c2nc(CCc3ccc(C(=O)NC(CCC(=O)O)C(=O)O)c4ccccc34)cnc2n1` (stereo unspecified), the concentration for half-maximal inhibition (IC50) in the experiment with HL-60 is 1.1 nM; in the experiment with L1210, 1.5 nM; in the experiment with CCRF S-180, 1.7 nM. For the same molecule, the T/C in the experiment with Mus musculus [1] worked out at 96%; in the experiment with Mus musculus [2], 52%.
With `CCc1c(CCc2ccc(C(=O)NC(CCC(=O)O)C(=O)O)c3ccccc23)cnc2nc(N)nc(N)c12` (stereo unspecified), the values for the IC50 in the experiment on HL-60, in the experiment on L1210 and with CCRF S-180 were 9.8 nM, 9 nM and 29 nM, respectively.

These data come from ChEMBL document CHEMBL1129798, “Analogues of 10-deazaaminopterin and 5-alkyl-5,10-dideazaaminopterin with the 4-substituted 1-naphthoyl group in the place of 4-substituted benzoyl” (J Med Chem, 1996).
